Laboratory results published in the M2OR odorant receptor database.

Key:
OR5K1 (Homo sapiens) = target: T1, OR5K1 (Homo sapiens) (UniProt Q8NHB7); conditions: stereoisomer not certain
T1 sequence (whole entry): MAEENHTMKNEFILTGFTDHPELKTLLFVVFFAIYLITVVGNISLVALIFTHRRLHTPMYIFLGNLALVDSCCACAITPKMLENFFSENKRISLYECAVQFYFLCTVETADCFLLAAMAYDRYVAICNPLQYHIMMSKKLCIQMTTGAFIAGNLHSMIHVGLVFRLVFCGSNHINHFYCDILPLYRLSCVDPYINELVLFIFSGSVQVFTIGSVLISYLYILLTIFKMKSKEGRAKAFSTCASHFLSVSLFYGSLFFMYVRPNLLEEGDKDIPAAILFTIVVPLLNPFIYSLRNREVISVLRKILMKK
Method in brief: (§1)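 Transient luciferase assays in mammalian cell lines were common, though methods varied by source. The values come from published papers and their supplementary material, with extra details from the original authors when needed. Responsive refers to a measured signal the original authors judged statistically different from baseline, and non-responsive (inactive) to the remainder.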

OR5M3 (Homo sapiens) = target: T2, OR5M3 (Homo sapiens) (UniProt Q8NGP4); conditions: stereoisomer not certain
T2 sequence (whole entry): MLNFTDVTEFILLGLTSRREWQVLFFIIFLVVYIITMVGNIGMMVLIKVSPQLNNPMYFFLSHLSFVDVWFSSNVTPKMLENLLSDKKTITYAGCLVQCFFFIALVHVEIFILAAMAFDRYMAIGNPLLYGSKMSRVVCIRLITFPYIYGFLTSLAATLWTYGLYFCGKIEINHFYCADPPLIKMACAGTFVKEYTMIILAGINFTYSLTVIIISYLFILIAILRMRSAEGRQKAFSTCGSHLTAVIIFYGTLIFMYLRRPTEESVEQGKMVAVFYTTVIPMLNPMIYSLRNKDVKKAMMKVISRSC
Method in brief: as §1
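Note: active if original authors judged signal statistically different from baseline.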

CCOC(=O)CC(C)C
odorant receptor agonist call (OR5K1 (Homo sapiens)): inactive | odorant receptor agonist call (OR5M3 (Homo sapiens)): inactive

CCOC(=O)C(C)C
odorant receptor agonist call (OR5K1 (Homo sapiens)): inactive | odorant receptor agonist call (OR5M3 (Homo sapiens)): inactive

CC(C)(S)CCOC=O
odorant receptor agonist call (OR5K1 (Homo sapiens)): inactive | odorant receptor agonist call (OR5M3 (Homo sapiens)): inactive

CCCCCCCC(C)=O
odorant receptor agonist call (OR5K1 (Homo sapiens)): inactive | odorant receptor agonist call (OR5M3 (Homo sapiens)): inactive

CC1=CCC(C(C)(C)S)CC1 (stereo unspecified)
odorant receptor agonist call (OR5K1 (Homo sapiens)): inactive | odorant receptor agonist call (OR5M3 (Homo sapiens)): inactive

CCCCC=CC=O
odorant receptor agonist call (OR5K1 (Homo sapiens)): inactive | odorant receptor agonist call (OR5M3 (Homo sapiens)): inactive

CCC(S)C(C)=O (stereo unspecified)
odorant receptor agonist call (OR5K1 (Homo sapiens)): inactive | odorant receptor agonist call (OR5M3 (Homo sapiens)): inactive

SCc1cccs1
odorant receptor agonist call (OR5K1 (Homo sapiens)): inactive | odorant receptor agonist call (OR5M3 (Homo sapiens)): inactive

CCOC(C)OCC
odorant receptor agonist call (OR5K1 (Homo sapiens)): inactive | odorant receptor agonist call (OR5M3 (Homo sapiens)): inactive

CC(=O)c1ccc(C)cc1
odorant receptor agonist call (OR5K1 (Homo sapiens)): inactive | odorant receptor agonist call (OR5M3 (Homo sapiens)): inactive

C=CC(=O)CC
odorant receptor agonist call (OR5K1 (Homo sapiens)): inactive | odorant receptor agonist call (OR5M3 (Homo sapiens)): inactive

CCC(=O)C(C)=O
odorant receptor agonist call (OR5K1 (Homo sapiens)): inactive | odorant receptor agonist call (OR5M3 (Homo sapiens)): inactive

CC=CC(=O)C1=C(C)CCCC1(C)C
odorant receptor agonist call (OR5K1 (Homo sapiens)): inactive | odorant receptor agonist call (OR5M3 (Homo sapiens)): inactive
